In brackets after ≈: the same amount, converted by molar mass. Activity calls are given as the source filed them. No cut-off for these calls is given here.
Experiments:
Escherichia coli [1] = experiment: Inhibition of LPS-deficient Escherichia coli OC2530 MurF assessed as UDP-MurNAc-pentapeptide product level at 0.5 times MIC by HPLC (reference value: 1 mAU)
Escherichia coli [2] = experiment: Antimicrobial activity against LPS-deffective Escherichia coli OC2530 at 0.5 times MIC by light microscopy relative to control; assay type: functional, organism-based
Outline: (§1)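 Cells were fixed on a glass slide under a coverslip and viewed by light microscopy at ×100/×1.25 oil immersion. Representative images were taken.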

Enterococcus faecalis [3] = experiment: Antimicrobial activity against Enterococcus faecalis ATCC 29212 by broth microdilution method in presence of polymyxin B nonapeptide; assay type: functional
Outline: (§2)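 MICs by CLSI broth microdilution. Where polymyxin B nonapeptide was included, it was present at 2 μg/ml alongside the test compound.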

Escherichia coli [4] = experiment: Inhibition of LPS-deficient Escherichia coli OC2530 MurF harboring pMurF plasmid assessed as UDP-MurNAc-tripeptide substrate level at 2 times MIC by HPLC (reference value: 220 +/- 65 mAU)
Outline: (§3)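 Compound added at 2× MIC from 500× stock (DMSO control). After 30 min, muropeptides extracted and quantified by HPLC peak area (mAU); representative of two independent experiments.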

Escherichia coli [5] = experiment: Antimicrobial activity against Escherichia coli OC9040 by broth microdilution method; assay type: functional; outline: as §2
Staphylococcus aureus [6] = experiment: Antimicrobial activity against Staphylococcus aureus OC4172 by broth microdilution method in presence of polymyxin B nonapeptide; assay type: functional; outline: as §2
Staphylococcus aureus [7] = experiment: Antimicrobial activity against Staphylococcus aureus OC4172 by broth microdilution method; assay type: functional; outline: as §2
Escherichia coli [8] = experiment: Antimicrobial activity against Escherichia coli OC2605 by broth microdilution method in presence of polymyxin B nonapeptide; assay type: functional; outline: as §2
Staphylococcus aureus [9] = experiment: Antimicrobial activity against methicillin-resistant Staphylococcus aureus OC2878 by broth microdilution method in presence of polymyxin B nonapeptide; assay type: functional
Outline: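 CLSI broth microdilution MIC run in the presence of polymyxin B nonapeptide (PMBN) at 2 μg/ml as a permeabilizer.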

Escherichia coli [10] = experiment: Inhibition of LPS-deficient Escherichia coli OC2530 MurF assessed as UDP-MurNAc-tripeptide substrate level at 2 times MIC by HPLC (reference value: 1 mAU)
Enterococcus faecalis [11] = experiment: Antimicrobial activity against Enterococcus faecalis ATCC 29212 by broth microdilution method; assay type: functional; outline: as §2
Escherichia coli [12] = experiment: Inhibition of LPS-deficient Escherichia coli OC2530 MurF assessed as UDP-MurNAc-tripeptide substrate level at MIC by HPLC (reference value: 1 fold of control)
Escherichia coli [13] = experiment: Antimicrobial activity against LPS-deffective Escherichia coli OC2530 at 0.5 times MIC after 4 hrs by light microscopy relative to control; assay type: functional, organism-based; outline: as §1
Escherichia coli [14] = experiment: Antimicrobial activity against Escherichia coli ATCC 25922 by broth microdilution method; assay type: functional; outline: as §2
Escherichia coli [15] = experiment: Inhibition of LPS-deficient Escherichia coli OC2530 MurF assessed as UDP-MurNAc-pentapeptide product level at 2 times MIC by HPLC (reference value: 1 mAU)
Escherichia coli [16] = experiment: Antimicrobial activity against LPS-deffective Escherichia coli OC2530 by broth microdilution method; assay type: functional; outline: as §2
Escherichia coli [17] = experiment: Inhibition of LPS-deficient Escherichia coli OC2530 MurF assessed as UDP-MurNAc-tripeptide substrate level at 4 times MIC by HPLC (reference value: 1 mAU)
Escherichia coli [18] = experiment: Antimicrobial activity against LPS-deffective Escherichia coli OC2530 at 0.5 times MIC after 30 mins relative to control; assay type: functional, organism-based
Escherichia coli [19] = experiment: Inhibition of LPS-deficient Escherichia coli OC2530 MurF harboring pASK plasmid assessed as UDP-MurNAc-pentapeptide product level at 2 times MIC by HPLC (Rvb =880 +/- 17 mAU); outline: as §3
Escherichia coli [20] = experiment: Inhibition of LPS-deficient Escherichia coli OC2530 MurF assessed as UDP-MurNAc-pentapeptide product level at 4 times MIC by HPLC (reference value: 1 mAU)
Escherichia coli [21] = experiment: Antimicrobial activity against LPS-deffective Escherichia coli OC2530 by broth microdilution method in presence of polymyxin B nonapeptide; assay type: functional; outline: as §2
[22] = Inhibition of Escherichia coli MurF
Escherichia coli [23] = experiment: Antimicrobial activity against LPS-deffective Escherichia coli OC2530 assessed as cell aggregation at 0.5 times MIC by light microscopy relative to untreated control; assay type: functional, organism-based; outline: as §1
Escherichia coli [24] = experiment: Bactericidal activity against LPS-deffective Escherichia coli OC2530 assessed as log reduction in bacterial count at 2 times MIC after 3 hrs relative to control; assay type: functional
Escherichia coli [25] = experiment: Antimicrobial activity against LPS-deffective Escherichia coli OC2530 assessed as cell aggregation at 0.5 times MIC by TEM relative to untreated control; assay type: functional, organism-based
Outline: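 At 5 h, cells were fixed in 1% glutaraldehyde (final) for 1 h at room temperature, pelleted, and resuspended in PBS. They were negatively stained with 1% ammonium molybdate and imaged by TEM at ×15,000.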

Staphylococcus aureus [26] = experiment: Antimicrobial activity against methicillin-resistant Staphylococcus aureus OC2878 by broth microdilution method; assay type: functional
Outline: (§4)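 CLSI broth microdilution MIC; strains from the sponsor's in-house collection.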

Enterococcus faecium [27] = experiment: Antimicrobial activity against Enterococcus faecium OC3312 by broth microdilution method in presence of polymyxin B nonapeptide; assay type: functional; outline: as §2
Staphylococcus aureus [28] = experiment: Antimicrobial activity against Staphylococcus aureus ATCC 29213 by broth microdilution method; assay type: functional; outline: as §2
Staphylococcus aureus [29] = experiment: Antimicrobial activity against methicillin-resistant Staphylococcus aureus OC3726 by broth microdilution method; assay type: functional; outline: as §4
Staphylococcus aureus [30] = experiment: Antimicrobial activity against Staphylococcus aureus ATCC 29213 by broth microdilution method in presence of polymyxin B nonapeptide; assay type: functional; outline: as §2
Enterococcus faecium [31] = experiment: Antimicrobial activity against Enterococcus faecium OC3312 by broth microdilution method; assay type: functional; outline: as §2
Escherichia coli [32] = experiment: Inhibition of LPS-deficient Escherichia coli OC2530 MurF assessed as UDP-MurNAc-pentapeptide product level at MIC by HPLC (reference value: 1 fold of control)
Escherichia coli [33] = experiment: Antimicrobial activity against Escherichia coli OC2605 by broth microdilution method; assay type: functional; outline: as §4
Escherichia coli [34] = experiment: Inhibition of LPS-deficient Escherichia coli OC2530 MurF harboring pMurF plasmid assessed as UDP-MurNAc-pentapeptide product level at 2 times MIC by HPLC (reference value: 2674 +/- 696 mAU); outline: as §3
Escherichia coli [35] = experiment: Antimicrobial activity against LPS-deffective Escherichia coli OC2530 assessed as growth inhibition at MIC by light microscopy; assay type: functional, organism-based
Escherichia coli [36] = experiment: Antimicrobial activity against LPS-deffective Escherichia coli OC2530 assessed as cell lysis at 2 times MIC by light microscopy; assay type: functional, organism-based; outline: as §1
Escherichia coli [37] = experiment: Antimicrobial activity against LPS-deffective Escherichia coli OC2530 harboring pMurF plasmid by broth microdilution method in presence of chloramphenicol; assay type: functional
Outline: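 CLSI broth microdilution MIC for OC2530 carrying plasmid (empty pASK or pMurF). Medium contained chloramphenicol 3 μg/ml to keep the plasmid and AHT 100 ng/ml to induce MurF expression.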

Escherichia coli [38] = experiment: Antimicrobial activity against LPS-deffective Escherichia coli OC2530 assessed as log reduction in bacterial count at 4 times MIC after 30 mins relative to control; assay type: functional

For COc1ccc2nc(OC)c([C@@H](c3ccccc3)[C@](O)(CCN(C)C)c3ccccc3)cc2c1, the Activity (fold of control) (Escherichia coli [1]) was 1.62, the Activity (Escherichia coli [2]) was “inactive” and the MIC (Enterococcus faecalis [3]) was > 32 µg/mL. For the same compound, the Activity (Escherichia coli [4]) was 933 mAU, the MIC (Escherichia coli [5]) was > 32 µg/mL and the MIC (Staphylococcus aureus [6]) was > 32 µg/mL. The MIC (Staphylococcus aureus [7]) was > 32 µg/mL, the MIC (Escherichia coli [8]) was 4 µg/mL and the MIC (Staphylococcus aureus [9]) was > 32 µg/mL. The Activity (fold of control) (Escherichia coli [10]) was 89, the MIC (Enterococcus faecalis [11]) was > 32 µg/mL and the Activity (fold of control) (Escherichia coli [12]) was 27. For the same compound, the Activity (Escherichia coli [13]) was “Active”, the MIC (Escherichia coli [14]) was > 32 µg/mL and the Activity (fold of control) (Escherichia coli [15]) was 0.33. For the same compound, the MIC (Escherichia coli [16]) was 8 µg/mL (≈ 17.5 µM), the Activity (fold of control) (Escherichia coli [17]) was 63 and the Activity (Escherichia coli [18]) was “Active”. It also gave an Activity (Escherichia coli [19]) of 213 mAU, an Activity (fold of control) (Escherichia coli [20]) of 0.15 and an MIC (Escherichia coli [21]) of 2 µg/mL. For the same compound, the IC50 [22] was 24 µM, the Activity (Escherichia coli [23]) was “Active” and the FC (Escherichia coli [24]) was 5. The Activity (Escherichia coli [25]) was “Active”, the MIC (Staphylococcus aureus [26]) was > 32 µg/mL and the MIC (Enterococcus faecium [27]) was > 32 µg/mL. For the same compound, the MIC (Staphylococcus aureus [28]) was > 32 µg/mL, the MIC (Staphylococcus aureus [29]) was > 32 µg/mL and the MIC (Staphylococcus aureus [30]) was > 32 µg/mL. For the same compound, the MIC (Enterococcus faecium [31]) was > 32 µg/mL, the Activity (fold of control) (Escherichia coli [32]) was 1.48 and the MIC (Escherichia coli [33]) was > 32 µg/mL. The Activity (Escherichia coli [34]) was 351 mAU, the Activity (Escherichia coli [35]) was “Active” and the Activity (Escherichia coli [36]) was “Active”. For the same compound, the MIC (Escherichia coli [37]) was 16 µg/mL and the FC (Escherichia coli [38]) was 2.

Source: ChEMBL document CHEMBL1671657, “MurF inhibitors with antibacterial activity: effect on muropeptide levels” (Antimicrob Agents Chemother, 2009)
